“Also recorded” adds a separate entry of the source.
Experiments:
[1] = system: cochlear hair cells; experiment: Recording from acutely isolated cochlear hair cells; type: cell-based, rat; details: up-to 100 µM; in SBS, SN-2 also in ELS
[2] = molecular target: T1, TRPML3 (Homo sapiens, UniProt Q8TDD5); type: cell-based; details: HEK293, read-out: Max % Activation (TRPML3)
T1 sequence (Q8TDD5 1-553): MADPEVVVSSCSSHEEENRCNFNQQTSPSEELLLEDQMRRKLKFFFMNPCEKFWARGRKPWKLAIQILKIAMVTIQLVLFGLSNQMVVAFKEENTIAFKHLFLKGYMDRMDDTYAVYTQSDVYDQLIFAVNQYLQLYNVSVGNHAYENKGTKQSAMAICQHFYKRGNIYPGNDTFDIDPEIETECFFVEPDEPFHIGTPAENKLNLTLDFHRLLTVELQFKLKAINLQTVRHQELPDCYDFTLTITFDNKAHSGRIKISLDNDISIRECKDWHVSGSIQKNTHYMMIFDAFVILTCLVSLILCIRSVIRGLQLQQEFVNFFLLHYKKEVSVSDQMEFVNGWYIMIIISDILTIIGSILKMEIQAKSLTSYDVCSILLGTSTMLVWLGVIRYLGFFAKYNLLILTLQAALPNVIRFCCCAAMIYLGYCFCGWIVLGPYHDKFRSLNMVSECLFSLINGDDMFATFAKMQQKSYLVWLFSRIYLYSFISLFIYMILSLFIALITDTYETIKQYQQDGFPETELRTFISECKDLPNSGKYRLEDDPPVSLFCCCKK
How it was run: (§1)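 HEK293 lines stably expressed YFP-fused human TRPML3 or zebrafish TRPN1 (G418 0.8 mg/ml, twice subcloned) and were plated at 1,500 cells/well for 23 h at 37 °C. After Fluo-8 loading (1 h 37 °C, 30 min RT), a 5 s basal read and 120 s post-addition read were taken. Max/basal ratios were normalized to DMSO and carbachol (87 µM).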

[3] = system: YFP-expressing HEK293 cells; experiment: Fura-2 calcium imaging, YFP-expressing HEK293 cells; type: cell-based; details: mean ±SEM (n≥3)
How it was run: (§2)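 HEK293 cells were transiently transfected (Genejammer) with the human channel construct or YFP control and measured 24 h later. Cells on glass coverslips were loaded with 4 µM fura-2-AM in bath solution (mM: 138 NaCl, 6 KCl, 2 MgCl2, 2 CaCl2, 10 HEPES, 5.5 D-glucose; pH 7.4). Compounds were applied at 10 µM and the F340/F380 ratio recorded. Values are mean ± SEM, n≥3.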

[4] = molecular target: T1, TRPML3; experiment: Whole-cell patch-clamp, HEK293 cells transiently transfected with TRPML3; type: cell-based; details: for nA/pF (-80 mV) (TRPML3): current density at −80 mV, 10 µM in standard bath solution, mean ±SEM (n≥3); for average current density relative to constitutively active TRPML3 A419P: whole-cell, −80 mV
How it was run: (§3)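 Whole-cell patch clamp was done on HEK293 cells 24 h after transient transfection with human TRPML3 or YFP; constitutively active TRPML3(A419P) cells served as positive control. Bath solution (mM): 138 NaCl, 5.4 KCl, 2 MgCl2, 2 CaCl2, 10 HEPES, 10 d-glucose; pH 7.4. Pipette solution (mM): 140 CsCl, 10 HEPES, 3 ATP-Na, 1 BAPTA, 2 MgCl2; pH 7.2. Compounds at 10 µM were perfused. Capacitance-normalized current at −80 mV is reported as mean ± SEM, n≥3.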

[5] = molecular target: T2, TRPML2 (Homo sapiens, UniProt Q8IZK6); experiment: Fura-2 calcium imaging, HEK293 cells expressing TRPML2; type: cell-based; details: 10 µM
T2 sequence (Q8IZK6 1-566): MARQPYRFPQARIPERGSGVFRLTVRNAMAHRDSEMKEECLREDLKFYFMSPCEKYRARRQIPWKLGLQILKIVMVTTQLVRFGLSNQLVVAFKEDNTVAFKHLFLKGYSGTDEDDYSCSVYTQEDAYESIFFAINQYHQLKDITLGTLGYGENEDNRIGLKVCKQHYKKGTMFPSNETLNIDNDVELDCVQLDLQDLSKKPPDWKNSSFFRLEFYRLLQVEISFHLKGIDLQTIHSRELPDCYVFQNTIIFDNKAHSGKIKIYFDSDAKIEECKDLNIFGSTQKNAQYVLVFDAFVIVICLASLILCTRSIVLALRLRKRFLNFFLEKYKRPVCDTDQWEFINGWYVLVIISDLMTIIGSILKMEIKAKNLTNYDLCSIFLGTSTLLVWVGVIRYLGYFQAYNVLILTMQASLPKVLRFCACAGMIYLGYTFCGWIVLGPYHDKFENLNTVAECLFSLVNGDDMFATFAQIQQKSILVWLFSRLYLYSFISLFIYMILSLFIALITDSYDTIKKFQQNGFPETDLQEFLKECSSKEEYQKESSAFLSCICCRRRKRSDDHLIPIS
How it was run: as §2

[6] = molecular target: T1, TRPML3; experiment: Fura-2 calcium imaging, HEK293 cells transiently expressing TRPML3; type: cell-based; details: for ⊗F340/F380 (TRPML3): 10 µM compound, mean ±SEM (n≥3); for kinetics of intracellular calcium increase: TRPML3-transfected HEK293 cells
How it was run: as §2

[7] = molecular target: T3, TRPML3 coexpressed with TRPML1 (Homo sapiens, UniProt Q8TDD5); experiment: Calcium imaging, HEK293 cells coexpressing TRPML3 with TRPML1; type: cell-based; details: 10 µM
T3 sequence (Q8TDD5 1-553): T1 sequence (Q8TDD5 1-553)
How it was run: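 Human TRPML3 and TRPML1 were transiently coexpressed in HEK293 cells (Genejammer) and imaged 24 h post-transfection. Cells on glass coverslips were loaded with 4 μM fura-2-AM in bath solution (mM: 138 NaCl, 6 KCl, 2 MgCl₂, 2 CaCl₂, 10 HEPES, 5.5 D-glucose, pH 7.4) and read on a monochromator imaging system. Test compound was 10 μM. Mean ± SEM, n≥3 independent experiments, 20–30 cells each.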

[8] = molecular target: danio rerio TRPN1 (Danio rerio, UniProt Q7T1G6); type: cell-based; details: for Emax: HEK293, read-out: Max % Activation (Control); for activity against TRPN1: compounds tested from powders
How it was run: as §1

[9] = molecular target: T1, TRPML3; experiment: Whole-cell patch-clamp with intracellular application; type: cell-based
[10] = molecular target: TRPML1(NC) (Homo sapiens, UniProt Q9GZU1); experiment: Fura-2 calcium imaging, HEK293 cells expressing TRPML1; type: cell-based; details: 10 µM, plasma membrane-localized TRPML1 variant
How it was run: as §2

[11] = molecular target: T1, TRPML3; experiment: Excised; type: cell-based; details: patches held at −80 mV
[12] = system: TRPML3; type: cell-based; details: 10 µM compound; ELS 2 mM Na+, 150 mM K+
How it was run: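 Whole-cell recordings used HEK293 cells expressing TRPML3 with 100% series-resistance compensation. Pipette solution (mM): 140 CsCl, 10 HEPES, 3 ATP-Na, 1 BAPTA, 2 MgCl2; pH 7.2. Compound at 10 µM was perfused in endolymph-like solution (mM: 2 NaCl, 150 KCl, 0.25 CaCl2, 10 HEPES, 10 glucose; pH 7.4) or in standard bath. Inward current at −80 mV was normalized to capacitance.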

[13] = molecular target: T4, TRPML3 coexpressed with dynamin (Homo sapiens, UniProt Q8TDD5); experiment: Calcium imaging, HEK293 cells coexpressing wild type dynamin with TRPML3; type: cell-based; details: compared to control experiments
T4 sequence (Q8TDD5 1-553): T1 sequence (Q8TDD5 1-553)
How it was run: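 HEK293 cells were transiently cotransfected (Genejammer) with wild-type dynamin and TRPML3 and imaged 24 h later. Cells on glass coverslips were loaded with 4 µM fura-2-AM in bath solution (mM: 138 NaCl, 6 KCl, 2 MgCl2, 2 CaCl2, 10 HEPES, 5.5 D-glucose; pH 7.4). Responses to activators were compared with control transfections.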

[14] = system: YFP-expressing HEK293 cells; experiment: Whole-cell patch-clamp, YFP-expressing HEK293 cells; type: cell-based; details: current density at −80 mV, mean ±SEM (n≥3)
How it was run: as §3

Chain of danio rerio TRPN1 (Q7T1G6 1-1614): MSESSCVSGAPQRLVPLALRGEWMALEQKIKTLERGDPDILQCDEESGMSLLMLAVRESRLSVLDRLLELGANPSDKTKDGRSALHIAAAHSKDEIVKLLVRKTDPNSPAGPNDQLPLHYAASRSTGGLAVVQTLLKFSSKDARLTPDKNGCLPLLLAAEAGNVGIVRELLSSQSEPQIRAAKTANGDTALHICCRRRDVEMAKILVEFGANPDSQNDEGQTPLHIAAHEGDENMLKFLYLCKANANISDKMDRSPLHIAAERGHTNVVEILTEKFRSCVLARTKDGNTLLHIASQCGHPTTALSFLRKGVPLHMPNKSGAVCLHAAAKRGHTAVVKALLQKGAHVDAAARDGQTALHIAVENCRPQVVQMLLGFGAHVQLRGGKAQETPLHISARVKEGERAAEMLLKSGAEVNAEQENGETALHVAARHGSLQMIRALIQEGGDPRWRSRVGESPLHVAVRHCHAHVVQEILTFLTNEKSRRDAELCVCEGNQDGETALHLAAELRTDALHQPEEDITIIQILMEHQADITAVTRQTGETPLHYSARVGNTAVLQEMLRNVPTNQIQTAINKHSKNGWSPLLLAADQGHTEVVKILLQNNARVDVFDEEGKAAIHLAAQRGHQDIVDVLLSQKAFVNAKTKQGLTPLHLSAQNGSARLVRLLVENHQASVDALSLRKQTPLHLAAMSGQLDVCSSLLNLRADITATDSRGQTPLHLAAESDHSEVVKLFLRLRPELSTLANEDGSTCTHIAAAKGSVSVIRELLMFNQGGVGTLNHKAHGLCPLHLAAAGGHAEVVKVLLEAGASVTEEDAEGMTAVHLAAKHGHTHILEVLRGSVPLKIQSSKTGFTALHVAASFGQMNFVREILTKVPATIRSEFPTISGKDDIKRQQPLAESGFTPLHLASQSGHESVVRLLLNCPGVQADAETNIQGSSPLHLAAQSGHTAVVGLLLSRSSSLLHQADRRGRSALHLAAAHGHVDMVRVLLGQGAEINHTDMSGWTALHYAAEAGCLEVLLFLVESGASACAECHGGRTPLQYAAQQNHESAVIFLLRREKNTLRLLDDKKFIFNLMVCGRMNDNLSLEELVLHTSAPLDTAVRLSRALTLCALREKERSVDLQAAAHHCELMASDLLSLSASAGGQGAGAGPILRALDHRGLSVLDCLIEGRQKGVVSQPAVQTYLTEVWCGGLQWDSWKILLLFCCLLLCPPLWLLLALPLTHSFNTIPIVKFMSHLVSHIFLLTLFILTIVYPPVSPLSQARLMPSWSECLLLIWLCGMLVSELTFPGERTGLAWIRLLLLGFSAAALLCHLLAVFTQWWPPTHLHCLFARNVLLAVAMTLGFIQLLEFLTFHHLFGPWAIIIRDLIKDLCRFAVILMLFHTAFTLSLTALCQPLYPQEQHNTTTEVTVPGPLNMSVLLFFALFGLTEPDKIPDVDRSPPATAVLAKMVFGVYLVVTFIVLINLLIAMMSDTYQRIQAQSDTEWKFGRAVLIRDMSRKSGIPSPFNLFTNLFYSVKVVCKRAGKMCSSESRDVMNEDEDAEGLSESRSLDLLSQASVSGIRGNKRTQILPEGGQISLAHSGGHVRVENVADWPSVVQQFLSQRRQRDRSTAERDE
Chain of TRPML1(NC) (Q9GZU1 17-572 limits assumed): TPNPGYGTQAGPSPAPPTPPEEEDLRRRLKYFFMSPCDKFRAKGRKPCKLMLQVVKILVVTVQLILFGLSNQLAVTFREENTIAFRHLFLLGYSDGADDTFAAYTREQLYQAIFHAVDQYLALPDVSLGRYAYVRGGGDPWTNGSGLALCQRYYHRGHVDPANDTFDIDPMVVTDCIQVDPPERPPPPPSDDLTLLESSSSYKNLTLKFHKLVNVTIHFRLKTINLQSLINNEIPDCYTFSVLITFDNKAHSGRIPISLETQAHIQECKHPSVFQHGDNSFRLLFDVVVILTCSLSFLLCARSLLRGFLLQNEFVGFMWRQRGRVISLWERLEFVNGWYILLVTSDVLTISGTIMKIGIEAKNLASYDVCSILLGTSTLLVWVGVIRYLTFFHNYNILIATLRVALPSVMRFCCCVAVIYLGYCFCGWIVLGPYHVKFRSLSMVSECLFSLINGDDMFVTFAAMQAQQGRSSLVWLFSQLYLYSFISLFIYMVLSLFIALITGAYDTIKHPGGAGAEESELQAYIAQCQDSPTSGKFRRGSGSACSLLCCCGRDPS

| Compound | TRPML3 channel activity in cochlear hair cells [1] | Emax [2] [%] | ⊗F340/F380 (Control) [3] | nA/pF (-80 mV) (TRPML3) [4] [nA/pF] | average current density relative to constitutively active TRPML3 A419P [4] | response in HEK293 cells expressing TRPML2 [5] | ⊗F340/F380 (TRPML3) [6] | kinetics of intracellular calcium increase [6] | calcium imaging response when TRPML1 was coexpressed with TRPML3 [7] | EC50 [8] [µM] | Emax [8] [%] | activity against TRPN1 [8] | cell membrane permeability ([9]; inferred from intracellular infusion experiment) | response to intracellular application (infusion) ([9]; whole-cell, −80 mV) | activation of mutant TRPML1(NC) isoform [10] | TRPML3 activity in excised patches [11] | increase in current densities, compound + ELS vs ELS alone or compound in SBS [12] [fold] | response when wild type dynamin coexpressed with TRPML3 in HEK293 cells [13] | nA/pF (-80 mV) (Control) [14] [nA/pF] |
| --- | --- | --- | --- | --- | --- | --- | --- | --- | --- | --- | --- | --- | --- | --- | --- | --- | --- | --- | --- |
| O=S(=O)(NC1CCCCC1N1CCOCC1)c1ccc(Cl)cc1 (stereo not shown) [SF-21, 4-chloro-N-(2-morpholin-4-ylcyclohexyl)benzenesulfonamide] | Neither compound at concentrations of up-to 100 µM, with or without endolymph-like extracellular solution, elicited TRPML3 channel activity | 200 ± 7 | 0.033 ±0.008 | −0.55 ±0.08 | Stronger responses | elicited responses | 1.38 ±0.10 | much more rapid increase than the other compounds | strong reduction of the calcium imaging responses | 14.2 ± 2.03 | 61 ± 2 | significant activity against TRPN1 |  |  |  |  |  |  |  |
| O=S(=O)(Nc1ccccc1N1CCCCC1)c1ccc(Cl)s1 [SF-22, 5-chloro-N-(2-piperidin-1-ylphenyl)thiophene-2-sulfonamide] |  | 156 ± 16 |  | −0.24 ±0.06 | comparable to average current densities obtained from cells expressing the constitutively active varitint-waddler mutant isoform A419P |  | 1.00 ±0.07 |  | strong reduction of the calcium imaging responses | > 29.9 | 1 |  | not cell permeable | did not elicit a response when infused into the cells | able to activate this channel; also recorded: can be activated by compound SF-22 | markedly increased TRPML3 activity |  |  |  |
| Cc1ccc(S(=O)(=O)Nc2ccccc2-c2ccccc2)cc1 [SF-24, 4-methyl-N-(2-phenylphenyl)benzenesulfonamide] |  | 86 ± 7 | 0.016 ±0.023 | −0.02 ±0.01 |  |  | 0.51 ±0.05 |  |  | > 29.9 | 2 |  |  |  |  |  | ≤ 10 | reduction in response |  |
| CC1=CC(C)(C)N(C(=O)CN2C(=O)c3ccccc3C2=O)c2ccccc21 [SF-51, 2-[2-oxo-2-(2,2,4-trimethylquinolin-1-yl)ethyl]isoindole-1,3-dione] |  | 175 ± 18 |  | −0.41 ±0.10 | Stronger responses |  | 0.78 ±0.03 | slowest kinetics |  | > 29.9 | 47 ± 3 | significant activity against TRPN1 |  |  |  |  |  |  | −0.016 ±0.008 |
| CCCC(=O)Oc1c(S(=O)(=O)c2ccc(C)cc2)c(C)nn1C(C)(C)C [SF-71, [2-tert-butyl-5-methyl-4-(4-methylphenyl)sulfonylpyrazol-3-yl] butanoate] |  | 85 ± 8 |  | −0.08 ±0.02 |  |  | 0.75 ±0.06 |  |  | > 29.9 | 2 ± 1 |  |  |  |  |  |  |  | −0.012 ±0.006 |
